Reference: ChEMBL document CHEMBL4340529, “Selective degradation of CDK6 by a palbociclib based PROTAC” (Bioorg Med Chem Lett, 2019)
Active and inactive are the calls of the source. The calls are words filed in the database; no cut-off is given here.

What was measured:
[1] = target: T1, Protein cereblon/Cyclin-dependent kinase 4 (Homo sapiens) (UniProt P11802+Q96SW2); test: Induction of CRBN-mediated CDK4 degradation in human MIAPaCa2 cells at 0.5 uM measured after 4 hrs by western blot analysis; type: cell-based
T1 sequence (P11802 2-303 limits assumed): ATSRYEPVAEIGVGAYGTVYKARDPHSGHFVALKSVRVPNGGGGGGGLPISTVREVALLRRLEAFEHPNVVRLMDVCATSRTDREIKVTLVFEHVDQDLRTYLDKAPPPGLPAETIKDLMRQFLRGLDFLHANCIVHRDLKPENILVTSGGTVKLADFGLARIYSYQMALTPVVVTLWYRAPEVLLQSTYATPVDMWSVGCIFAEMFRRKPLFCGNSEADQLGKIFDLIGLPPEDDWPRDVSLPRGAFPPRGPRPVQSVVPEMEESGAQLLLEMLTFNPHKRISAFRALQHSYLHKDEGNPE
T1 sequence (Q96SW2 whole entry partner): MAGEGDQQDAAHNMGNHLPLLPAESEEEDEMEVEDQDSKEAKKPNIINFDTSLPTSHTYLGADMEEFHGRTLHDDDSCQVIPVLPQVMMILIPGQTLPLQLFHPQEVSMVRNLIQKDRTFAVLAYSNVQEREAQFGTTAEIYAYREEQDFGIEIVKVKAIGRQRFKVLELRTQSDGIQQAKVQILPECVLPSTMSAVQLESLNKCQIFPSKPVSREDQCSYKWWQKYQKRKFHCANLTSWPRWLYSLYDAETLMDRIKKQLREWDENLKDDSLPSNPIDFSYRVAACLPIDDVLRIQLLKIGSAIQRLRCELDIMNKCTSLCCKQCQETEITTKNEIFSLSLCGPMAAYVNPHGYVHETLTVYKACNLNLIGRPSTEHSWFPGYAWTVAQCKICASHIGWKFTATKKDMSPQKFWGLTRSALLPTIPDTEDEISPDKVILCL
In short: (§1)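 MiaPaCa2 cells treated with degrader analogs at 0.5 μM for 4 h; lysates analysed by Western blot for CDK4, CDK6 and RB.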

[2] = target: T2, Protein cereblon/Cyclin-dependent kinase 6 (Homo sapiens) (UniProt Q00534+Q96SW2); test: Induction of CRBN-mediated CDK6 degradation in human MIAPaCa2 cells at 0.5 uM measured after 4 hrs by western blot analysis; type: cell-based; in short: as §1
T2 sequence (Q00534 whole entry, looked up): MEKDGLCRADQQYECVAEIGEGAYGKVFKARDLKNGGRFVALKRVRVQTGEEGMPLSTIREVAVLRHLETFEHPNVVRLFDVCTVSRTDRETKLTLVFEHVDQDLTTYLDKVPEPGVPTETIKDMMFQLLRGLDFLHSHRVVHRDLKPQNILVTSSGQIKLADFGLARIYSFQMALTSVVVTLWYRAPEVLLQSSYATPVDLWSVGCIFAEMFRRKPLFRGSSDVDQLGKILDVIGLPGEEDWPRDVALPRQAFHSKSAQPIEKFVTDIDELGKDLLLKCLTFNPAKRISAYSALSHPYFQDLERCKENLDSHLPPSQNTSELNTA
T2 sequence (Q96SW2 whole entry, looked up): as the sequence (Q96SW2 whole entry partner) above

[3] = target: Protein cereblon/Cyclin-dependent kinase 5 (Homo sapiens) (UniProt Q00535+Q96SW2); test: Induction of CRBN-mediated CDK5 degradation in human MIAPaCa2 cells at 0.5 uM measured after 24 hrs by western blot analysis; type: cell-based
Sequence of Protein cereblon/Cyclin-dependent kinase 5 (Homo sapiens) (Q00535 whole entry, looked up): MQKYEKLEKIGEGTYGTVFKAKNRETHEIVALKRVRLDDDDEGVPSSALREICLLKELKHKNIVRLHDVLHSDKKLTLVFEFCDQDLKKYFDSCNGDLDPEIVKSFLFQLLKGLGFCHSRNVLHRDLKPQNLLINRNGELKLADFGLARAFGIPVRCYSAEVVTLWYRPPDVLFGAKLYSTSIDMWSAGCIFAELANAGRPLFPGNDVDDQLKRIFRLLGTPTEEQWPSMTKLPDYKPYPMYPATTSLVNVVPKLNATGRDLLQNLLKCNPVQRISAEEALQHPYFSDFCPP
Sequence of Protein cereblon/Cyclin-dependent kinase 5 (Homo sapiens) (Q96SW2 whole entry, looked up): as the sequence (Q96SW2 whole entry partner) above
In short: (§2)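 MiaPaCa2 cells exposed to 0.5 μM of each degrader analog for 24 h; lysates immunoblotted for CDK2, CDK5, CDK7 and CDK9 within a kinase panel.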

[4] = target: T2, Protein cereblon/Cyclin-dependent kinase 6 (Homo sapiens); test: Induction of CRBN-mediated CDK6 degradation in human MIAPaCa2 cells at 1 uM measured after 24 hrs in presence of palbociclib by western blot analysis; type: cell-based
In short: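 Competition test: MiaPaCa2 cells incubated 24 h with palbociclib 10 µM, degrader 1 µM, or both together; lysates probed for CDK4 and CDK6 by Western blot.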

[5] = Induction of CRBN-mediated CDK4/cyclin D1 (unknown origin) degradation; conditions: Homo sapiens
[6] = target: T2, Protein cereblon/Cyclin-dependent kinase 6 (Homo sapiens); test: Induction of CRBN-mediated CDK6 degradation in human HPNE cells at 0.1 uM measured after 24 hrs by western blot analysis; type: cell-based
In short: (§3)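 HPNE cells given a range of degrader concentrations and harvested at 4 h and at 24 h; CDK4 and CDK6 levels read by Western blot.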

[7] = target: T1, Protein cereblon/Cyclin-dependent kinase 4 (Homo sapiens); test: Induction of CRBN-mediated CDK4 degradation in human MIAPaCa2 cells at 0.1 uM measured after 24 hrs by western blot analysis; type: cell-based
In short: (§4)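 Dose-response in MiaPaCa2 cells: graded degrader concentrations for 4 h and for 24 h; CDK4 and CDK6 read by immunoblot.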

[8] = target: T2, Protein cereblon/Cyclin-dependent kinase 6 (Homo sapiens); test: Induction of CRBN-mediated CDK6 degradation in human MIAPaCa2 cells at 5 to 10 uM measured after 4 hrs by western blot analysis; type: cell-based
[9] = target: T2, Protein cereblon/Cyclin-dependent kinase 6 (Homo sapiens); test: Induction of CRBN-mediated CDK6 degradation in human HPNE cells at 0.1 uM measured after 4 hrs by Western blot analysis; type: cell-based; in short: as §3
[10] = target: Protein cereblon/Cyclin-dependent kinase 6/G1/S-specific cyclin-D3 (Homo sapiens) (UniProt P30281+Q00534+Q96SW2); test: Induction of CRBN-mediated CDK6/cyclin D3 (unknown origin) degradation; type: protein assay
Sequence of Protein cereblon/Cyclin-dependent kinase 6/G1/S-specific cyclin-D3 (Homo sapiens) (P30281 whole entry, looked up): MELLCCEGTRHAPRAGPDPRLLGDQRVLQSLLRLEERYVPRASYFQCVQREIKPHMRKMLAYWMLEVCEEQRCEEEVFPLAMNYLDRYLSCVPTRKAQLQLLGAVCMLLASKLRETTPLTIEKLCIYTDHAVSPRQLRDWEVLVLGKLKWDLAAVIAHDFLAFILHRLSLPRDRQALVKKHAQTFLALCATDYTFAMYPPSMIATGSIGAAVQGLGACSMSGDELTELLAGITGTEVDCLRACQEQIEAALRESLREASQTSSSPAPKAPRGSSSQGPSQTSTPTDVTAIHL
Sequence of Protein cereblon/Cyclin-dependent kinase 6/G1/S-specific cyclin-D3 (Homo sapiens) (Q00534 whole entry, looked up): as the sequence (Q00534 whole entry, looked up) above
Sequence of Protein cereblon/Cyclin-dependent kinase 6/G1/S-specific cyclin-D3 (Homo sapiens) (Q96SW2 whole entry, looked up): as the sequence (Q96SW2 whole entry partner) above

[11] = target: T1, Protein cereblon/Cyclin-dependent kinase 4 (Homo sapiens); test: Induction of CRBN-mediated CDK4 degradation in human MIAPaCa2 cells at 0.1 uM measured after 4 hrs by western blot analysis; type: cell-based; in short: as §4
[12] = target: T2, Protein cereblon/Cyclin-dependent kinase 6 (Homo sapiens); test: Induction of CRBN-mediated CDK6 degradation in human MIAPaCa2 cells at 1 uM measured after 8 hrs in presence of proteasome inhibitor MG132 by Western blot analysis; type: cell-based
[13] = target: T2, Protein cereblon/Cyclin-dependent kinase 6 (Homo sapiens); test: Induction of CRBN-mediated CDK6 degradation in human MIAPaCa2 cells at 0.1 uM measured after 4 hrs by Western blot analysis; type: cell-based; in short: as §4
[14] = target: Protein cereblon/Retinoblastoma-associated protein (Homo sapiens) (UniProt P06400+Q96SW2); test: Induction of CRBN-mediated RB degradation in human MIAPaCa2 cells at 0.5 uM measured after 4 hrs by western blot analysis; type: cell-based; in short: as §1
Sequence of Protein cereblon/Retinoblastoma-associated protein (Homo sapiens) (P06400 whole entry, looked up): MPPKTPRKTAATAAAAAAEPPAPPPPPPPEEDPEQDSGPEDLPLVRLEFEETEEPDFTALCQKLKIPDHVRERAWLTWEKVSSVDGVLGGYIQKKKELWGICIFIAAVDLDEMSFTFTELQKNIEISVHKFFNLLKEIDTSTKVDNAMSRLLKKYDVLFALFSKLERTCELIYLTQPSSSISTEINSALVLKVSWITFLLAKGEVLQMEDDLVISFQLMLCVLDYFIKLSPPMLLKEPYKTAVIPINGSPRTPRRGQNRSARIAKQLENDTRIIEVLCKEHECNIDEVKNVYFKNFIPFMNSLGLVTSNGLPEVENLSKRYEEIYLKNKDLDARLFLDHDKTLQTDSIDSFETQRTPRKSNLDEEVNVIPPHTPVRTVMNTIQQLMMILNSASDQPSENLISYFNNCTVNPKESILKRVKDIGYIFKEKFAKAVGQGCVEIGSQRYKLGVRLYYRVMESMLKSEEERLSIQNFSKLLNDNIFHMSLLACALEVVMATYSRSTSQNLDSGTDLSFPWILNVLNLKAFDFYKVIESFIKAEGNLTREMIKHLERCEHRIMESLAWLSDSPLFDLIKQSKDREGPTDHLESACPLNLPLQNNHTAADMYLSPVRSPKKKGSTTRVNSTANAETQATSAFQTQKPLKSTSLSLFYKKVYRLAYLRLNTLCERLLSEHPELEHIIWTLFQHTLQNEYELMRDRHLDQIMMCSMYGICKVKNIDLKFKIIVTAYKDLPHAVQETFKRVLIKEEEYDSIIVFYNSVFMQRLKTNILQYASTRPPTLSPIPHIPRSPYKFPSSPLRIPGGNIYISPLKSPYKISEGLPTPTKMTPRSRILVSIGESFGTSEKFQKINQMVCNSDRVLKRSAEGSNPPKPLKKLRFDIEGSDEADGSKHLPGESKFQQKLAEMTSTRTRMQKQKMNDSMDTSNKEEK
Sequence of Protein cereblon/Retinoblastoma-associated protein (Homo sapiens) (Q96SW2 whole entry, looked up): as the sequence (Q96SW2 whole entry partner) above

[15] = target: T1, Protein cereblon/Cyclin-dependent kinase 4 (Homo sapiens); test: Induction of CRBN-mediated CDK4 degradation in human HPNE cells at 0.1 uM measured after 4 hrs by western blot analysis; type: cell-based; in short: as §3
[16] = target: T2, Protein cereblon/Cyclin-dependent kinase 6 (Homo sapiens); test: Induction of CRBN-mediated CDK6 degradation in human MIAPaCa2 cells at 1 uM measured after 24 hrs in presence of pomalidomide by Western blot analysis; type: cell-based
In short: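 CRBN-ligand competition in MiaPaCa2 cells: pomalidomide 0.1–10 µM given alone or with degrader 1 µM for 24 h; lysates immunoblotted for CDK6.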

[17] = target: T2, Protein cereblon/Cyclin-dependent kinase 6 (Homo sapiens); test: Induction of CRBN-mediated CDK6 degradation in human HPNE cells at 5 to 10 uM measured after 4 hrs by Western blot analysis; type: cell-based
[18] = target: T2, Protein cereblon/Cyclin-dependent kinase 6 (Homo sapiens); test: Induction of CRBN-mediated CDK6 degradation in human MIAPaCa2 cells at 500 nM by Western blot analysis; type: cell-based; conditions: TDE = time-dependent effect
[19] = target: T1, Protein cereblon/Cyclin-dependent kinase 4 (Homo sapiens); test: Induction of CRBN-mediated CDK4 degradation in human HPNE cells at 0.1 uM measured after 24 hrs by western blot analysis; type: cell-based; in short: as §3
[20] = target: T2, Protein cereblon/Cyclin-dependent kinase 6 (Homo sapiens); test: Induction of CRBN-mediated CDK6 degradation in human MIAPaCa2 cells at 0.15 to 5 uM measured after 4 hrs by Western blot analysis; type: cell-based
[21] = target: T2, Protein cereblon/Cyclin-dependent kinase 6 (Homo sapiens); test: Induction of CRBN-mediated CDK6 degradation in human MIAPaCa2 cells at 1 uM measured after 24 hrs by western blot analysis; type: cell-based
[22] = target: Protein cereblon/Cyclin-dependent kinase 2 (Homo sapiens) (UniProt P24941+Q96SW2); test: Induction of CRBN-mediated CDK2 degradation in human MIAPaCa2 cells at 0.5 uM measured after 24 hrs by western blot analysis; type: cell-based; in short: as §2
[23] = target: T2, Protein cereblon/Cyclin-dependent kinase 6 (Homo sapiens); test: Induction of CRBN-mediated CDK6 degradation in human HPNE cells at 500 nM by Western blot analysis; type: cell-based; conditions: TDE = time-dependent effect
[24] = target: T2, Protein cereblon/Cyclin-dependent kinase 6 (Homo sapiens); test: Induction of CRBN-mediated CDK6 degradation in human MIAPaCa2 cells at 0.1 uM measured after 24 hrs by western blot analysis; type: cell-based; in short: as §4
[25] = target: Protein cereblon/Cyclin-dependent kinase 7 (Homo sapiens) (UniProt P50613+Q96SW2); test: Induction of CRBN-mediated CDK7 degradation in human MIAPaCa2 cells at 0.5 uM measured after 24 hrs by western blot analysis; type: cell-based; in short: as §2
Sequence of Protein cereblon/Cyclin-dependent kinase 7 (Homo sapiens) (P50613 whole entry, looked up): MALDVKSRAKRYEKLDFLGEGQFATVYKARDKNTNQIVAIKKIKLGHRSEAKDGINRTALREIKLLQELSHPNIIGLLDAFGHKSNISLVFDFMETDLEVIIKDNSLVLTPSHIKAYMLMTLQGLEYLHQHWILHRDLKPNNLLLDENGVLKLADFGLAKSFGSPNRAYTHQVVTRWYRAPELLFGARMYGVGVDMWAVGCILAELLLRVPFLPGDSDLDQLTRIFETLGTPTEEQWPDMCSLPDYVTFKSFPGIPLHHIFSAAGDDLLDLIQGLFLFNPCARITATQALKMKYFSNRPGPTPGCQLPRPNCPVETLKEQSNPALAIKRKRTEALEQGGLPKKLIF
Sequence of Protein cereblon/Cyclin-dependent kinase 7 (Homo sapiens) (Q96SW2 whole entry, looked up): as the sequence (Q96SW2 whole entry partner) above

[26] = target: Protein cereblon/Cyclin-dependent kinase 9 (Homo sapiens) (UniProt P50750+Q96SW2); test: Induction of CRBN-mediated CDK9 degradation in human MIAPaCa2 cells at 0.5 uM measured after 24 hrs by western blot analysis; type: cell-based; in short: as §2
Sequence of Protein cereblon/Cyclin-dependent kinase 9 (Homo sapiens) (P50750 whole entry, looked up): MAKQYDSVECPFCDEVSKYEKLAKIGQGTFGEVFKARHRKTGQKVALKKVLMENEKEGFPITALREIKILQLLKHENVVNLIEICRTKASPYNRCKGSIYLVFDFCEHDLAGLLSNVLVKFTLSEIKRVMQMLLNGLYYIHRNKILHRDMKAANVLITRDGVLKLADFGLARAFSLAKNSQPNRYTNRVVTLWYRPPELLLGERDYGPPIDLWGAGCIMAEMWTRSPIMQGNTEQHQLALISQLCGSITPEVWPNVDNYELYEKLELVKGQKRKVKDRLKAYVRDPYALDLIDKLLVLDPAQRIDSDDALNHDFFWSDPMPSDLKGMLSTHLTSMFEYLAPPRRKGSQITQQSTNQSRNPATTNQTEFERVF
Sequence of Protein cereblon/Cyclin-dependent kinase 9 (Homo sapiens) (Q96SW2 whole entry, looked up): as the sequence (Q96SW2 whole entry partner) above

CC(=O)c1c(C)c2cnc(Nc3ccc(N4CCN(CC(=O)NCCCCNc5cccc6c5C(=O)N(C5CCC(=O)NC5=O)C6=O)CC4)cn3)nc2n(C2CCCC2)c1=O (stereo not drawn)
Activity [1]: Active
Activity [2]: Active

CC(=O)c1c(C)c2cnc(Nc3ccc(N4CCN(CCCCCC(=O)Nc5cccc6c5C(=O)N(C5CCC(=O)NC5=O)C6=O)CC4)cn3)nc2n(C2CCCC2)c1=O (stereo not drawn)
Activity [1]: Active
Activity [2]: Active

CC(=O)c1c(C)c2cnc(Nc3ccc(N4CCN(CC(=O)NCCCOCCOCCOCCCNc5cccc6c5C(=O)N(C5CCC(=O)NC5=O)C6=O)CC4)cn3)nc2n(C2CCCC2)c1=O (stereo not drawn)
Activity [3]: inactive
Activity [4]: inactive
Activity [5]: < 1.5 nM
Activity [6]: Active
Activity [7]: inactive
Activity [8]: Active
Activity [1]: inactive
Activity [9]: Active
Activity [10]: 6.61 nM
Activity [2]: Active
Activity [11]: inactive
Activity [12]: inactive
Activity [13]: Active
Activity [14]: inactive
Activity [15]: inactive
Activity [16]: inactive
Activity [17]: Active
Activity [18]: Tde
Activity [19]: inactive
Activity [20]: Active
Activity [21]: Active
Activity [22]: inactive
Activity [23]: Tde
Activity [24]: Active
Activity [25]: inactive
Activity [26]: inactive

CC(=O)c1c(C)c2cnc(Nc3ccc(N4CCN(CC(=O)NCCCCCCCCNc5cccc6c5C(=O)N(C5CCC(=O)NC5=O)C6=O)CC4)cn3)nc2n(C2CCCC2)c1=O (stereo not drawn)
Activity [2]: Active

CC(=O)c1c(C)c2cnc(Nc3ccc(N4CCN(CCOCCOCCOc5cccc6c5C(=O)N(C5CCC(=O)NC5=O)C6=O)CC4)cn3)nc2n(C2CCCC2)c1=O (stereo not drawn)
Activity [1]: Active
Activity [2]: Active
